Laboratory results reported in ChEMBL document CHEMBL4229392, “An Efficient Buchwald-Hartwig/Reductive Cyclization for the Scaffold Diversification of Halogenated Phenazines: Potent Antibacterial Targeting, Biofilm Eradication, and Prodrug Exploration” (J Med Chem, 2018).
Converted amounts (≈) assume the structure as drawn.

Experiments:
[1] = tested on: Staphylococcus epidermidis; assay: Bactericidal activity against methicillin-resistant Staphylococcus epidermidis ATCC 35984 planktonic cells after 24 hrs by calgary biofilm device method; assay type: organism-based
How it was run: (§1)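 Biofilms grown 24 h at 37 °C on Calgary device pegs from mid-log culture diluted 1,000-fold in TSB + 0.5% glucose; washed pegs challenged 24 h at 37 °C with 2-fold serial dilutions. Challenge medium subcultured into fresh TSBG overnight; MBC = concentration without visible turbidity; at least three independent experiments.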

Enterococcus faecium [2] = assay: Antibacterial activity against vancomycin-resistant Enterococcus faecium ATCC 700221 after 16 to 18 hrs by broth microdilution method; assay type: functional
How it was run: (§2)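 CLSI broth microdilution in Lysogeny Broth, eleven two-fold dilutions spanning 0.10–100 µM; ~10^5 cells per well from log-phase culture; DMSO vehicle (top 1% v/v). MIC = lowest concentration preventing growth after 16–18 h at 37 °C, supported by OD600; three independent experiments.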

[3] = Hemolytic activity in human RBC at 200 uM after 1 hr relative to control; assay type: ADME, cell-based, Erythrocyte; settings: red blood cells (erythrocytes), read-out: Activity
How it was run: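 Human RBCs drawn fresh into EDTA were washed three times in Tris-buffered saline (0.01 M Tris, 0.155 M NaCl, pH 7.2). 2% hRBC suspension was added to compound from DMSO stock, final 200 µM, for 1 h at 37 °C, then centrifuged and supernatant OD405 read. Scaled between DMSO (0%) and Triton X (100%). Three independent experiments.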

Staphylococcus aureus [4] = assay: Induction of biofilm eradication of methicillin-resistant Staphylococcus aureus BAA-1707 after 24 hrs by calgary biofilm device method; assay type: functional
How it was run: (§3)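 Calgary device: biofilms established 24 h at 37 °C from mid-log culture diluted 1,000-fold in TSBG (0.5% glucose), washed, exposed 24 h to 2-fold serial dilutions, then peg lid moved to fresh TSBG for 24 h recovery. MBEC = lowest concentration giving no turbidity; at least three independent experiments.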

Staphylococcus aureus [5] = assay: Bactericidal activity against methicillin-resistant Staphylococcus aureus BAA-1707 planktonic cells after 24 hrs by calgary biofilm device method; assay type: organism-based; how it was run: as §1
[6] = tested on: Staphylococcus epidermidis; assay: Antibacterial activity against methicillin-resistant Staphylococcus epidermidis ATCC 35984 after 16 to 18 hrs by broth microdilution method; assay type: functional
Staphylococcus aureus [7] = assay: Antibacterial activity against methicillin-resistant Staphylococcus aureus BAA-1707 after 16 to 18 hrs by broth microdilution method; assay type: functional; how it was run: as §2
[8] = Half life in human serum by LC-MS analysis; assay type: ADME, cell-free
How it was run: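 Human serum pre-warmed to 37 °C, spiked with prodrug from 10 mM DMSO stock plus internal standard, vortexed, then held 1 to 60 min. At each time point, acetonitrile with 0.5% formic acid was added to precipitate proteins. Released active HP was quantified as its ratio to internal standard against standard curves.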

Enterococcus faecium [9] = assay: Induction of biofilm eradication of vancomycin-resistant Enterococcus faecium ATCC 700221 after 24 hrs by calgary biofilm device method; assay type: functional; how it was run: as §3
HeLa = assay: Cytotoxicity against human HeLa cells after 24 hrs by LDH release assy; assay type: cell-based
How it was run: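 HeLa cells in DMEM with 10% FBS at 37 °C, 5% CO2, dosed at 70-80% confluence with compound diluted in medium at 25, 50 and 100 µM for 24 h. Supernatant mixed with LDH reaction mixture, 30 min at room temperature, stopped, A490 read. Triton X-100 (2% v/v) as maximal-release control, medium only as no-death control, DMSO as vehicle. Three independent experiments.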

Enterococcus faecium [10] = assay: Bactericidal activity against vancomycin-resistant Enterococcus faecium ATCC 700221 planktonic cells after 24 hrs by calgary biofilm device method; assay type: organism-based; how it was run: as §1
[11] = tested on: Mycobacterium tuberculosis; assay: Antibacterial activity against Mycobacterium tuberculosis H37Ra ATCC 25177 after 7 days; assay type: functional; settings: H37Ra ATCC 25177, 168 h
How it was run: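 M. tuberculosis H37Ra grown two weeks in Middlebrook 7H9, diluted to OD600 0.01; two-fold serial dilutions 0.024–50 µM (streptomycin positive control, 0.16–340 µM); final DMSO 0.5%. Incubated 7 days at 37 °C; MIC = lowest concentration with no growth, OD600 recorded; three independent experiments.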

[12] = tested on: Staphylococcus epidermidis; assay: Induction of biofilm eradication of methicillin-resistant Staphylococcus epidermidis ATCC 35984 after 24 hrs by calgary biofilm device method; assay type: functional; how it was run: as §3
Staphylococcus aureus [13] = assay: Bactericidal activity against methicillin-resistant Staphylococcus aureus 2 planktonic cells after 24 hrs by calgary biofilm device method; assay type: organism-based; how it was run: as §1
Staphylococcus aureus [14] = assay: Antibacterial activity against methicillin-resistant Staphylococcus aureus 2 after 16 to 18 hrs by broth microdilution method; assay type: functional; how it was run: as §2
Staphylococcus aureus [15] = assay: Induction of biofilm eradication of methicillin-resistant Staphylococcus aureus 2 after 24 hrs by calgary biofilm device method; assay type: functional; how it was run: as §3

Compound `COCCOCCOCCOCCOC(=O)Oc1c(Br)cc(Br)c2nc3cc(Oc4ccccc4)ccc3nc12` has an MBC [1] of 9.38 µM (≈ 6.38 µg/mL), an MIC (Enterococcus faecium [2]) of 0.3 µM (≈ 0.204 µg/mL) and a hemolysis at 1 h, 200 µM [3] of at most 1%. It also gave an MBEC (Staphylococcus aureus [4]) of 4.69 µM, an MBC (Staphylococcus aureus [5]) of 18.8 µM (≈ 12.8 µg/mL) and an MIC [6] of 0.075 µM (≈ 0.051 µg/mL). The MIC (Staphylococcus aureus [7]) was 0.1 µM (≈ 0.068 µg/mL), the half-life [8] was under 1 min and the MBEC (Enterococcus faecium [9]) was 1.17 µM.

With `CCCc1ccc2nc3c(O)c(Br)cc(Br)c3nc2c1` the IC50 (HeLa) was over 50 µM, the MBC [1] was 25 µM (≈ 9.9 µg/mL) and the MBC (Enterococcus faecium [10]) was 25 µM (≈ 9.9 µg/mL). The MIC (Enterococcus faecium [2]) was 3.13 µM (≈ 1.24 µg/mL), the hemolysis at 1 h, 200 µM [3] was 2.1% and the MBEC (Staphylococcus aureus [4]) was 75 µM. For the same compound, the MIC [6] was 0.15 µM (≈ 0.0594 µg/mL) and the MIC (Staphylococcus aureus [7]) was 0.1 µM (≈ 0.0396 µg/mL).

With `Cc1ccc2nc3c(O)c(Br)cc(Br)c3nc2c1` the IC50 (HeLa) was over 100 µM, the MIC [11] was 6.25 µM (≈ 2.3 µg/mL) and the MBC (Enterococcus faecium [10]) was 12.5 µM (≈ 4.6 µg/mL). For the same compound, the MIC (Enterococcus faecium [2]) was 2.35 µM (≈ 0.865 µg/mL), the hemolysis at 1 h, 200 µM [3] was at most 1% and the MIC [6] was 0.3 µM (≈ 0.11 µg/mL). It also gave an MBEC (Enterococcus faecium [9]) of 3.13 µM.

Compound `COCCOCCOCCOCCOC(=O)Oc1c(Br)cc(Br)c2nc3cc(Cl)ccc3nc12` has an IC50 (HeLa) of over 100 µM, an MBC [1] of 9.38 µM (≈ 5.84 µg/mL) and an MIC (Enterococcus faecium [2]) of 0.1 µM (≈ 0.0623 µg/mL). It also gave a hemolysis at 1 h, 200 µM [3] of 1.1%, an MBC (Staphylococcus aureus [5]) of 6.25 µM (≈ 3.89 µg/mL) and an MIC [6] of 0.038 µM (≈ 0.0237 µg/mL). It also gave a half-life [8] of under 1 min and an MBEC [12] of 18.8 µM.

With `CCCCCCCCCC(=O)N[C@@H](Cc1c[nH]c2ccccc12)C(=O)N[C@H](CC(N)=O)C(=O)N[C@@H](CC(=O)O)C(=O)N[C@@H]1C(=O)NCC(=O)N[C@@H](CCCN)C(=O)N[C@@H](CC(=O)O)C(=O)N[C@H](C)C(=O)N[C@@H](CC(=O)O)C(=O)NCC(=O)N[C@H](CO)C(=O)N[C@@H]([C@H](C)CC(=O)O)C(=O)N[C@@H](CC(=O)c2ccccc2N)C(=O)O[C@@H]1C` [DAPTOMYCIN] the MBC (Staphylococcus aureus [13]) was 62.5 µM (≈ 101 µg/mL) and the MBC (Staphylococcus aureus [5]) was 125 µM (≈ 203 µg/mL).

Work on `CCN(CC)c1ccc2nc3c(O)c(Br)cc(Br)c3nc2c1Br` yielded an IC50 (HeLa) of over 100 µM, an MBC [1] of 9.38 µM (≈ 4.73 µg/mL) and an MIC (Enterococcus faecium [2]) of 0.3 µM (≈ 0.151 µg/mL). The hemolysis at 1 h, 200 µM [3] was at most 1%, the MBEC (Staphylococcus aureus [4]) was 4.69 µM and the MBC (Staphylococcus aureus [5]) was 9.38 µM (≈ 4.73 µg/mL). For the same compound, the MIC [6] was 0.1 µM (≈ 0.0504 µg/mL), the MIC (Staphylococcus aureus [7]) was 0.15 µM (≈ 0.0756 µg/mL) and the MIC (Staphylococcus aureus [14]) was 0.3 µM (≈ 0.151 µg/mL). For the same compound, the MBEC [12] was 6.25 µM.

`CCCCCCCCCC(=O)N[C@@H](Cc1c[nH]c2ccccc12)C(=O)N[C@@H](CC(N)=O)C(=O)N[C@@H](CC(=O)O)C(=O)N[C@@H]1C(=O)NCC(=O)N[C@@H](CCCN)C(=O)N[C@@H](CC(=O)O)C(=O)N[C@H](C)C(=O)N[C@@H](CC(=O)O)C(=O)NCC(=O)N[C@H](CO)C(=O)N[C@@H]([C@H](C)CC(=O)O)C(=O)N[C@@H](CC(=O)c2ccccc2N)C(=O)O[C@@H]1C` [DAPTOMYCIN] gave an MBEC (Staphylococcus aureus [4]) of over 2000 µM, an MIC (Staphylococcus aureus [7]) of 3.13 µM (≈ 5.07 µg/mL) and an MBEC (Staphylococcus aureus [15]) of over 2000 µM.

For `CCOC(=O)c1ccc2nc3c(O)c(Br)cc(Br)c3nc2c1`, the MIC (Enterococcus faecium [2]) was 2.35 µM (≈ 1 µg/mL).

In the case of `Oc1ccc(Br)c2nc3cc(Cl)ccc3nc12`, the IC50 (HeLa) is reported as over 100 µM, the MIC [11] is reported as 6.25 µM (≈ 1.93 µg/mL) and the MIC (Enterococcus faecium [2]) is reported as 25 µM (≈ 7.74 µg/mL). The MIC [6] was 18.8 µM (≈ 5.82 µg/mL).

For `O=C(O)CN(CCN(CC(=O)O)CC(=O)O)CC(=O)O` [EDETIC ACID], the MBC (Staphylococcus aureus [13]) was 2000 µM (≈ 584 µg/mL), the MBC [1] was 1000 µM (≈ 292 µg/mL) and the MBEC (Staphylococcus aureus [4]) was over 2000 µM. For the same compound, the MBC (Staphylococcus aureus [5]) was over 2000 µM, the MIC (Staphylococcus aureus [7]) was 25 µM (≈ 7.31 µg/mL) and the MBEC [12] was over 2000 µM. It also gave an MBEC (Staphylococcus aureus [15]) of over 2000 µM.

Work on `c1ccc(CN(CCN(Cc2ccccn2)Cc2ccccn2)Cc2ccccn2)nc1` yielded an MBC (Enterococcus faecium [10]) of 188 µM (≈ 79.8 µg/mL), a hemolysis at 1 h, 200 µM [3] of at most 1% and an MBEC (Staphylococcus aureus [4]) of over 2000 µM. It also gave an MBC (Staphylococcus aureus [5]) of 250 µM (≈ 106 µg/mL), an MIC (Staphylococcus aureus [7]) of 50 µM (≈ 21.2 µg/mL) and an MBEC (Enterococcus faecium [9]) of over 2000 µM.

For `C[C@H]1c2cccc(O)c2C(=O)C2=C(O)[C@]3(O)C(=O)C(C(N)=O)=C(O)[C@@H](N(C)C)[C@@H]3[C@@H](O)[C@@H]21.O` [DOXYCYCLINE], the MBC (Staphylococcus aureus [13]) was 2 µM and the MBEC (Staphylococcus aureus [15]) was 46.9 µM.

Work on `O=C(OCCSSCCOC(=O)c1ccccc1)OCOc1c(Br)cc(Br)c2nc3ccccc3nc12` yielded an IC50 (HeLa) of over 100 µM, an MIC (Enterococcus faecium [2]) of over 100 µM and a hemolysis at 1 h, 200 µM [3] of 1.3%. The MIC [6] was over 100 µM and the MIC (Staphylococcus aureus [7]) was over 100 µM.

`Cc1cc2nc3c(O)c(Br)cc(Br)c3nc2c(C)c1C` gave an IC50 (HeLa) of over 100 µM, an MBC [1] of 25 µM (≈ 9.9 µg/mL) and a hemolysis at 1 h, 200 µM [3] of 1.3%. It also gave an MBEC (Staphylococcus aureus [4]) of 75 µM, an MBC (Staphylococcus aureus [5]) of 150 µM (≈ 59.4 µg/mL) and an MIC [6] of 0.1 µM (≈ 0.0396 µg/mL). The MIC (Staphylococcus aureus [7]) was 0.59 µM (≈ 0.234 µg/mL) and the MBEC [12] was 25 µM.

Work on `Cc1cc(C)c2nc3c(Br)ccc(O)c3nc2c1` yielded an IC50 (HeLa) of over 100 µM, an MIC [11] of 50 µM (≈ 15.2 µg/mL) and an MIC (Enterococcus faecium [2]) of 9.38 µM (≈ 2.84 µg/mL). For the same compound, the MIC (Staphylococcus aureus [7]) was 4.69 µM (≈ 1.42 µg/mL).
